In PubChem BioAssay AID449761 (Broad Institute, 2010):
Records with an inconclusive call do not appear. The source made the active and inactive calls.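 The calls were made as follows: active = compounds raising caspase signal with fitted AC50 no more than tenfold above the top tested dose; inconclusive = flat curve at 30 to 70% activity, or unusable fit; inactive = the rest.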

Test system: MEF WT non-primed, caspase-Glo luminescence, 3 h
Assay: caspase activity of non-primed cells – cell-based, caspase-Glo luminescence, 3 h, counter-screen for Bcl2-A1 inhibitor project, dose response (AID 449761)
Outline: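 Technique: CaspaseGlo luminescence | Material: Non-primed wild-type MEF cells | Quantity: 2500 cells/well | Times: 3 h compound at 37 °C, 1 h detection at room temperature | Dosing: 100 nL compound added per well by pin transfer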

Structure (SMILES) | AC50
Cc1ccc(NC(=O)c2ccc(N/N=C/c3cccc(O)c3)c([N+](=O)[O-])c2)cc1 | 29.8 µM
O=C(Nc1ccc2oc(-c3cccc(F)c3)nc2c1)c1ccccc1F | > 35 µM (inactive)
CCc1ccc(NC(=O)c2nc(S(=O)(=O)Cc3ccccc3)ncc2Cl)cc1 | > 35 µM (inactive)
COc1ccc(C=C2C=C(C(C)(C)C)C(=O)C(C(C)(C)C)=C2)cc1OC | 2.98 µM
CCc1ccc(Nc2n[n+](-c3ccccc3)c(/C=C/c3ccccc3)s2)cc1 | 9.79 µM
CCOC(=O)CSC1=N/C(=C/c2ccc(-n3cncn3)cc2)C(=O)N1C(C)=O | > 35 µM (inactive)
CC(C)CCN(C(=O)Cc1ccc(Cl)c(Cl)c1)c1c(N)n(Cc2ccccc2)c(=O)[nH]c1=O | 14.6 µM
CCN(C(=O)CCN1C(=O)c2ccccc2S1(=O)=O)c1ccccc1 | > 35 µM (inactive)
C=C1/C=C(\C)[C@](C)(O)C[C@H](O)CC(=O)[C@H](O)[C@@H](O)[C@H](C)C[C@H](C)OC(=O)/C(C)=C/CC/C=C/[C@@H]2O[C@H]2C[C@H](C)C1 | > 35 µM (inactive)
COc1cc2ncnc(NCc3ccc(F)cc3)c2cc1OC | > 35 µM (inactive)
COc1ccc(OC)c2sc(N(CCCN(C)C)C(=O)c3ccc(S(=O)(=O)N4CCc5ccccc5C4)cc3)nc12 | > 35 µM (inactive)
Cc1ccc(Sc2c([N+](=O)[O-])c(=O)n(C)c3ccccc23)cc1 | > 35 µM (inactive)
O=C(NCc1ccccc1Cl)c1cccc2c1C(=O)c1ccc(-c3ccc(OC(F)(F)F)cc3)cc1S2(=O)=O | > 35 µM (inactive)
CC1=NNC(=O)/C1=C\c1cn(-c2ccccc2)nc1-c1ccccc1 | 11.3 µM
CC(C)(C)C1CCc2onc(C(=O)Nc3cccc(O)c3)c2C1 (stereo not given) | > 35 µM (inactive)
Cc1nn(-c2ccccc2)c(Cl)c1CN(C(=O)CCl)c1ccc(Cl)cc1 | 24.6 µM
COc1ccc(C2CC(c3c(O)cc(C)oc3=O)=NCCS2)c(OC)c1 (stereo not given) | > 35 µM (inactive)
CC(C)(C)[C@H](N)C(=O)N[C@H]1CCC2C3CC=C4C[C@@H](O)CC[C@]4(C)C3CC[C@@]21C (stereo not given in full) | > 35 µM (inactive)

Structure (SMILES) | AC50
CC1=CC(=O)C(C(C)C)=C/C1=N/OS(=O)(=O)c1ccccc1 | 22 µM
CC1=NNC(=O)/C1=C\c1cn(-c2ccccc2)nc1-c1cccs1 | 14.3 µM
Cc1ccc(NC(=S)NC(NC(=O)Cc2cccc3ccccc23)C(Cl)(Cl)Cl)cc1 (stereo not given) | 22.9 µM
Cc1cc(C)n(-c2nc(Nc3ccccc3C)nc(-n3nc(C)cc3C)n2)n1 | 32.1 µM
CC(=O)Nc1ccc(NC(=O)C(C)OC(=O)/C=C/c2cn(-c3ccccc3)nc2-c2cccnc2)cc1 (stereo not given) | 25 µM
CCc1nnc(NC(=O)CSc2nc(-c3ccccc3)cc(-c3ccc(F)cc3)c2C#N)s1 | 32.2 µM
COCc1cc(C)nc(SCC(=O)Nc2nc(C)cs2)c1C#N | > 35 µM (inactive)
COc1ccc(OC[C@@H](O)CNC(=O)c2cccc3c2C(=O)c2ccc(-c4ccc(F)cc4OCc4ccccc4)cc2S3(=O)=O)cc1 | > 35 µM (inactive)
CCOc1cc(/C=C\[N+](=O)[O-])ccc1OCC(=O)Nc1ccccc1C | 5.27 µM
COc1cc(NC(=O)c2ccccc2F)ccc1NC(=O)c1cc2ccccc2o1 | 36.6 µM
CC(=O)OC(C)(C)/C=C/C(=O)C(C)(O)C1[C@H](O)C[C@@]2(C)C3CC=C4C(CC[C@@H](O)C4(C)C)[C@]3(CO)C(=O)C[C@]12C (stereo not given in full) | > 35 µM (inactive)
COc1ccccc1CCNC(C)CCc1ccc(O)cc1 (stereo not given) | > 35 µM (inactive)
O=C(Nc1ccc2oc(-c3ccccc3F)nc2c1)c1ccccc1F | > 35 µM (inactive)
COc1cc(-c2cc(-c3ccccc3)nc(SCC(=O)Nc3nccs3)c2C#N)cc(OC)c1OC | > 35 µM (inactive)
NC(=S)c1cn(C2OC(CO)C(O)C2O)c2ncnc(N)c12 (stereo not given) | > 35 µM (inactive)
CCS(=O)(=O)c1ncc(Cl)c(C(=O)Nc2ccc(S(=O)(=O)N3CCC(C)CC3)cc2)n1 | > 35 µM (inactive)
Cc1ccc2c(c1)c(C1=c3ccccc3=NC1=O)c(O)n2C | > 35 µM (inactive)
